# Assay outcomes from PubChem BioAssay.
# TRPC6 inhibitor: mouse TRPC6 channel inhibitors, primary screen, cell-based, HEK293, membrane potential dye; ACh-evoked depolarization; hits give low values; B-score at 10 µM; actives 1.1% (n = 310,000); Short transient receptor potential channel 6 (Mus musculus), Q61143; AID 2553, 2010;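 active means B-score under library mean minus 3 SD, initial fluorescence not abnormally high, positive integrated signal ratio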;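 further: B-score derived from integrated fluorescence ratio over the kinetic read; more negative B-score means stronger inhibition of depolarization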
# Target sequence (Q61143 whole entry, looked up): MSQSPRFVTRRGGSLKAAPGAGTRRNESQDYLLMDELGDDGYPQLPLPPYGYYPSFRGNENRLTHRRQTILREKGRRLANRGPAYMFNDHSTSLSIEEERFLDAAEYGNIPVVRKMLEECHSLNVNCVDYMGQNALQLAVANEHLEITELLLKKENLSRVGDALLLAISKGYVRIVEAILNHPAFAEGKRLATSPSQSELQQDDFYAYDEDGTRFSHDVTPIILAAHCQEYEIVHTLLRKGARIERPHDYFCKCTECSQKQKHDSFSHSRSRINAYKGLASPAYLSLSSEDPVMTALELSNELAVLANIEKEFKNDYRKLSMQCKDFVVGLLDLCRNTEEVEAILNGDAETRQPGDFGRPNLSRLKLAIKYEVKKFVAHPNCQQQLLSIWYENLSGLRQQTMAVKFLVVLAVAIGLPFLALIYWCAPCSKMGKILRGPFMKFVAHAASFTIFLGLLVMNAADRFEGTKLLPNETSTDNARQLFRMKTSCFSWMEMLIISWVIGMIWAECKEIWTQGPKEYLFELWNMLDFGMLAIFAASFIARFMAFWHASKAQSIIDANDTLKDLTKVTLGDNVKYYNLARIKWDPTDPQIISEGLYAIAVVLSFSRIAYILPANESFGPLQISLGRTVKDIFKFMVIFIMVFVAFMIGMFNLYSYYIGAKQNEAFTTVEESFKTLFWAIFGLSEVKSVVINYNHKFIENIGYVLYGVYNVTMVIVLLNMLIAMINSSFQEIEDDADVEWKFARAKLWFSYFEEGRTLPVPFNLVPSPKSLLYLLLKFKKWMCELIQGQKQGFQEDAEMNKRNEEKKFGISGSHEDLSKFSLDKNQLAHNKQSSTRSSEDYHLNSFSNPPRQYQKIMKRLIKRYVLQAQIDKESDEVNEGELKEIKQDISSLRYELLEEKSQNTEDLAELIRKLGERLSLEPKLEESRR
# TRPC4 PAM: positive allosteric modulators of TRPC4, primary screen, cell-based, mouse TRPC4beta, HEK293 mu-opioid, Fluo-4 calcium; Short transient receptor potential channel 4 (Mus musculus), Q9QUQ5; B-score at 10 µM; actives 0.42% (n = 310,000); DAMGO EC20, Fluo-4 Ca2+ flux; hits give high values;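 active means B-score of calcium response area above 5 SD of library B-scores, with initial fluorescence ratio within 5 SD of library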;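 further: B-score of integrated fluorescence ratio over time as area under calcium response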
# TRPC4 block: inhibitors of mouse TRPC4 channel, primary screen, Fluo4 calcium, HEK293 TRPC4beta/mu-opioid cells | B-score at 10 µM | DAMGO-evoked Fluo4 calcium flux; hits give low values | Short transient receptor potential channel 4 (Mus musculus), Q9QUQ5 | actives 0.39% (n = 300,000);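 active means B-score over 3 SD under the library average, no early fluorescence shift, positive overall ratio signal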
#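 Test system – stable TRPC4beta/mu-opioid receptor HEK293 cells · Probe or stimulus – DAMGO, a submaximal dose followed by a maximal one · Dosing – one concentration per compound · Signal – Fluo4 calcium fluorescence by kinetic imaging, 5 s 1 Hz baseline · Evaluation – per-well B score of integrated baseline-normalized Fluo4 ratio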
# Kir21 inh: inhibitors of mouse Kir2.1 inward-rectifier potassium channel. actives 0.85% (n = 310,000). AID 1672, 2009. B-score at 10 µM. Inward rectifier potassium channel 2 (Mus musculus), P35561. HEK293-Kir2.1, FluxOR thallium flux fluorescence; hits give low values;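 active means fluorescence ratio B-score at or below minus 3 SD of library scores, with starting-brightness B-score within 2 SD, cut at about -4.2 in these data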;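 further: channel flux triggered by added potassium and thallium sulfate stimulus; B-score of peak minus minimum fluorescence over baseline after thallium stimulus; more negative B-score means stronger Kir2.1 block with less thallium influx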
# TRPC6 act: mouse TRPC6 channel activators, primary screen, cell-based, HEK293, membrane potential dye | HEK293-TRPC6 membrane potential dye fluorescence; hits give high values | actives 0.13% (n = 310,000) | B-score at 10 µM | Short transient receptor potential channel 6 (Mus musculus), Q61143;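 active means B-score of the integrated fluorescence ratio above library mean plus 3 SD, and starting fluorescence ratio within library mean plus 5 SD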;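 further: higher score means more depolarization so channel activation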
# TRPC4 act: activators of mouse TRPC4 channel, primary screen, Fluo4 calcium, HEK293 TRPC4beta/mu-opioid cells. actives 0.49% (n = 310,000). B-score at 10 µM. Fluo4 calcium fluorescence; hits give high values;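 active means B-score above 5 SD of library B-scores, and initial fluorescence ratio not above library mean plus 5 SD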;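 further: positive B-score marks a calcium rise read as TRPC4 activation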
#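 Assay system – TRPC4beta and mu-opioid receptor HEK293 stable cells · Measured by – Fluo4 fluorescence, kinetic · Schedule – dye loading 45 min room temperature, 110 s kinetic read · Read-out – B-scored integrated calcium fluorescence ratio · Controls – buffer and maximal DAMGO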
# Active calls of the source: *; i = inactive. The list is not random: actives were taken first. Their share in the collection is about 3%.
SMILES,TRPC6 inhibitor,TRPC4 PAM,TRPC4 block,Kir21 inh,TRPC6 act,TRPC4 act
COc1cc(CNCc2ccccc2Cl)ccc1OCC(=O)NC1CCCCC1,i,i,i,-4.74*,i,i
CCOc1ccc(N(CC(=O)N2CCCCCC2)S(C)(=O)=O)cc1,i,i,i,0.02,i,i
CC1CCCN(CCCNS(=O)(=O)c2ccc3c(c2)CCN3C(=O)C2CC2)C1 (stereo unspecified),i,i,i,0.89,i,i
O=C1c2cccc([N+](=O)[O-])c2C(=O)N1CCO,i,i,i,-0.28,i,i
Cc1nc(-c2cccc(C(F)(F)F)c2)sc1C(=O)O,i,i,-6*,1.61,i,i
CN(CC(O)COc1ccc2ccccc2c1)C1CCCCC1 (stereo unspecified),i,i,i,-4.08,i,i
Cc1ccccc1NC(=O)CSCC(=O)Nc1ccccc1C,i,i,i,-0.02,i,i
COc1ccc(C2(O)CN(c3ccccc3)C3=[N+]2CCS3)cc1OC (stereo unspecified),i,i,i,-0.81,i,i
O=C(CSc1cccc(C(F)(F)F)c1)Nc1cc(S(=O)(=O)N2CCCC2)ccc1Cl,i,10*,i,-0.54,i,i
COc1cc(CNC2CCCC2)cc(OC)c1OC,i,i,i,2.08,i,i
Cc1ccc(C(=O)OCCN2CCN(c3ncc(C(F)(F)F)cc3Cl)CC2)cc1,i,16*,i,0.62,i,i
Cc1ccc(C(=O)C2=C(O)C(=O)N(Cc3cccnc3)C2c2ccc(Cl)c(Cl)c2)o1 (stereo unspecified),i,i,-6*,-0.36,i,i
N=c1c2c(-c3ccccc3)c(-c3ccccc3)n(Cc3ccco3)c2ncn1CCCn1ccnc1,i,i,i,-7.65*,i,i
CC(=O)N1CCN(c2ccccc2NC(=O)c2cccs2)CC1,i,i,-6*,-0.56,i,i
CCCCC1C2=C(CC(C)(C)CC2=O)OC2=C1C(=O)CC(C)(C)C2,i,14*,i,-0.6,i,i
Cc1cc(C)c2oc(-c3cccc(N)c3)nc2c1,i,i,i,2,i,i
N#CC1(NC(=O)COC(=O)c2cc([N+](=O)[O-])ccc2N2CCOCC2)CCCCC1,i,i,i,0.67,i,i
COc1ccc(C(CNC(=O)C(=O)Nc2ccc3c(c2)OCO3)N2CCN(C)CC2)cc1 (stereo unspecified),i,i,i,0.19,i,i
CC(C)N(C(=O)CSc1nnc(Cc2csc(Nc3ccccc3)n2)o1)C(C)C,i,i,i,-1.45,i,i
Cc1nn(C(C)C(=O)NCCc2ccco2)c(=O)c2nn(-c3ccccc3)c(C)c12 (stereo unspecified),i,i,i,1.3,i,i
Cc1cc2c(cc1S(=O)(=O)CCC(=O)N1CC(C)CC(C)C1)OCC(=O)N2 (stereo unspecified),i,i,i,-3.49,i,i
CS(=O)(=O)N(CC(O)CON=C1c2ccccc2-c2ccccc21)c1ccc(F)cc1 (stereo unspecified),i,i,i,0.72,i,i
c1coc(CNc2nc3ccccc3n2CCN2CCOCC2)c1,i,i,i,-0.02,i,i
CC1CSC(N(C(=O)c2ccc(S(C)(=O)=O)cc2)c2ccc(Cl)cc2)=N1 (stereo unspecified),i,i,i,-0.04,i,i
O=S(=O)(NCC1(N2CCOCC2)CCCCC1)c1ccc(Cl)cc1C(F)(F)F,i,i,i,-0.23,i,47*
N#CC1=C(N)C(C#N)(C#N)C(c2ccc[nH]2)C2CCCC=C12 (stereo unspecified),i,i,i,-4.89*,i,i
